Laboratory results reported in ChEMBL document CHEMBL4402603, “Structure-Activity Relationship of SPOP Inhibitors against Kidney Cancer” (J Med Chem, 2020).
Activity calls are given as the source filed them. The rule behind the calls is not given here.

How the values were obtained:
[1] = system: OS-RC-2; experiment: Antiproliferative activity against human OS-RC2 cells assessed as reduction in cell viability incubated for 72 hrs by MTT assay; assay type: functional, cell-based; details: OS-RC-2, 72 h
Method in brief: (§1)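 MTT read-out. Cells seeded at 1,000-2,200/well, grown 12 hr at 37 °C before compound, then exposed 72 hr. MTT for 4 hr, formazan dissolved in DMSO, A490 read. Untreated cells = 100% proliferation. IC50 quantitated; mean ± SD, n = 3.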

[2] = target: Speckle-type POZ protein (Homo sapiens) (UniProt O43791); experiment: Binding affinity to recombinant N-terminal GST/His-tagged MATH binding domain SPOP (unknown origin) expressed in Escherichia coli BL21 (DE3) assessed as change in melting temperature at 10 fold compound incubated for 15 mins by nano differential scanning fluorimetry (reference value: -1.7 degreeC)
[3] = target: Speckle-type POZ protein (Homo sapiens) (UniProt O43791); experiment: Binding affinity to recombinant N-terminal GST/His-tagged MATH binding domain SPOP (unknown origin) expressed in Escherichia coli BL21 (DE3) assessed as change in melting temperature at 20 fold compound incubated for 15 mins by nano differential scanning fluorimetry (reference value: -3.8 degreeC)
[4] = target: Speckle-type POZ protein (Homo sapiens) (UniProt O43791); experiment: Binding affinity to recombinant N-terminal GST/His-tagged SPOP (unknown origin) MATH binding domain expressed in Escherichia coli BL21 (DE3) assessed as change in melting temperature at 5 fold compound by SYPRO Orange dye based differential scanning fluorimetry (reference value: -1.7 degreeC)
[5] = system: A498; experiment: Antiproliferative activity against human A498 cells assessed as reduction in cell viability incubated for 72 hrs by MTT assay; assay type: functional, cell-based; details: A498, 72 h; method in brief: as §1
[6] = system: A498; experiment: Antiproliferative activity against human A498 cells assessed as reduction in cell viability at 30 uM incubated for 72 hrs by MTT assay relative to control; assay type: functional; details: A498, 72 h
Method in brief: (§2)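 MTT read-out. Cells seeded at 1,000-2,200/well, grown 12 hr at 37 °C, then compound added for 72 hr. MTT for 4 hr, formazan dissolved in DMSO, absorbance at 490 nm. Untreated-cell OD taken as 100% proliferation; inhibition reported at 30 μM.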

[7] = system: OS-RC-2; experiment: Antiproliferative activity against human OS-RC2 cells assessed as reduction in cell viability at 30 uM incubated for 72 hrs by MTT assay relative to control; assay type: functional; details: OS-RC-2, 72 h; method in brief: as §2
[8] = system: A498; experiment: Inhibition of colony formation in human A498 cells at 1 to 5 uM incubated for 12 days by crystal violet dye based assay; assay type: functional, cell-based
Method in brief: (§3)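 Cells seeded at 1,000/well, grown 12 days at 37 °C, 5% CO2, medium renewed every 3 days. Fixed with 10% acetic acid/10% methanol for 15 min, stained with 1% crystal violet for 10 min.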

[9] = system: OS-RC-2; experiment: Inhibition of colony formation in human OS-RC2 cells at 1 to 5 uM incubated for 12 days by crystal violet dye based assay; assay type: functional, cell-based; method in brief: as §3
[10] = Solubility of compound in cell culture medium in presence of 0.2 % DMSO; assay type: physicochemical
Method in brief: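 Solubility determined in cell culture medium containing 0.2% DMSO.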

[11] = target: Speckle-type POZ protein (Homo sapiens) (UniProt O43791); experiment: Inhibition of SPOP signalling in human OS-RC2 cells assessed as accumulation of PTEN at 5 to 15 uM incubated for 12 hrs by Western blot analysis; assay type: cell-based
[12] = target: Speckle-type POZ protein (Homo sapiens) (UniProt O43791); experiment: Binding affinity to recombinant N-terminal GST/His-tagged SPOP (unknown origin) MATH binding domain expressed in Escherichia coli BL21 (DE3) assessed as change in melting temperature at 1 fold compound by SYPRO Orange dye based differential scanning fluorimetry (reference value: -1.7 degreeC)
[13] = target: Speckle-type POZ protein (Homo sapiens) (UniProt O43791); experiment: Binding affinity to recombinant N-terminal GST/His-tagged SPOP (unknown origin) MATH binding domain expressed in Escherichia coli BL21 (DE3) assessed as change in melting temperature at 10 fold compound by SYPRO Orange dye based differential scanning fluorimetry (reference value: -1.7 degreeC)

Speckle-type POZ protein (Homo sapiens), sequence (O43791 whole entry, the tested form may be a part): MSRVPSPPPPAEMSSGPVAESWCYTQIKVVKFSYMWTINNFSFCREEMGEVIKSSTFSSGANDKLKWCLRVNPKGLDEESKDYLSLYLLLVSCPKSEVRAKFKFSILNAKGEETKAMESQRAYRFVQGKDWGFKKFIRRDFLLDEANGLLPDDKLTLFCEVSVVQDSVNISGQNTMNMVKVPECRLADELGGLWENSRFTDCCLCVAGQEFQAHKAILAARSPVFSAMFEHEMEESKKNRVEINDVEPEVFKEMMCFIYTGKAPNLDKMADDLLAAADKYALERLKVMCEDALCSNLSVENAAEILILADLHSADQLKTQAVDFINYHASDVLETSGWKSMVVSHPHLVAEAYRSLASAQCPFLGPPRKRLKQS

| SMILES | IC50 [1] | ΔTm [2] | ΔTm [3] | ΔTm [4] | IC50 [5] | inhibition at 30 µM [6] | inhibition at 30 µM [7] | inhibition [8] | inhibition [9] | solubility [10] | inhibition [11] | ΔTm [12] | ΔTm [13] |
| --- | --- | --- | --- | --- | --- | --- | --- | --- | --- | --- | --- | --- | --- |
| Cc1cccn2c(=O)c3cc(C(=O)NCCCN4CCOCC4)c(=N)n(CCc4ccc(Br)cc4)c3nc12 | 5 µM | 2.3 °C | 3.5 °C | 1.3 °C | 3000 nM | 89% | 96% | Active | Active | 5 to 10 µM |  |  |  |
| Cc1cccn2c(=O)c3cc(C(=O)NC4CCCCC4)c(=N)n(CCc4cccs4)c3nc12 | 5.9 µM | 2.7 °C | 2.7 °C |  | 6300 nM | 90% | 90% |  |  |  | Active |  |  |
| COc1ccc(CCNC(=O)c2cc3c(=O)n4cccc(C)c4nc3n(CCc3cccs3)c2=N)cc1 | 4.2 µM |  |  |  | 2800 nM | 87% | 75% | Active | Active | 2.5 to 5 µM | Active |  |  |
| Cc1cccn2c(=O)c3cc(C(=O)NCCCN4CCOCC4)c(=N)n(CCc4cccc(F)c4)c3nc12 | 4.6 µM | 3.7 °C | 5.3 °C | 4 °C | 2400 nM | 89% | 92% |  |  |  | Active |  |  |
| Cc1cccn2c(=O)c3cc(C(=O)NCCCN4CCOCC4)c(=N)n(CCc4cccs4)c3nc12 | 7.6 µM | 3.2 °C | 5.1 °C |  | 2600 nM | 90% | 82% |  |  |  | Active |  |  |
| Cc1cccn2c(=O)c3cc(C(=O)NCCCN4CCOCC4)c(=N)n(CCc4ccc(F)cc4)c3nc12 | 6.6 µM | 2.5 °C | 2.9 °C | 2 °C | 3100 nM | 90% | 88% |  |  |  |  |  |  |
| Cc1cccn2c(=O)c3cc(C(=O)NCc4cccnc4)c(=N)n(CCCN4CCOCC4)c3nc12 | > 50 µM | 0 °C | 0.2 °C | 0.3 °C | > 50000 nM |  |  |  |  |  |  | 0 °C | 0.3 °C |
| Cc1cccn2c(=O)c3cc(C(=O)NCCCN4CCOCC4)c(=N)n(CCc4ccccc4)c3nc12 | 5.8 µM | 2.8 °C | 4 °C | 3 °C | 2700 nM | 88% | 90% | Active | Active | 30 to 45 µM |  |  |  |
